Data on 28 molecules can be found in ChEMBL document CHEMBL3112390, “Discovery and SAR of 5-aminooctahydrocyclopentapyrrole-3a-carboxamides as potent CCR2 antagonists” (Bioorg Med Chem Lett, 2014).

A value given as a limit tells only on which side of the number the result lay.

Series [1] has as its target C-C chemokine receptor type 2 (Homo sapiens, UniProt P41597). Kind of series: Binding affinity to CCR2 receptor (unknown origin).
The target of series [2] is Voltage-gated inwardly rectifying potassium channel KCNH2 (Homo sapiens, UniProt Q12809). Kind of series: Binding affinity to human ERG.
Series [3] can be described thus: Cmax in rat at 10 mg/kg, po. The arrangement: dose 10 mg/kg, route oral. It counts as ADME, organism-based. Particulars: in vivo. In outline:
(§1)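 Rat pharmacokinetics after a single oral dose of 10 mpk given in 0.5% methocel. Maximum plasma concentration and plasma exposure (AUC) were taken from the plasma concentration–time profile.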

A short description of series [4]: AUC in rat at 10 mg/kg, po. It counts as ADME, organism-based. The arrangement: dose 10 mg/kg, route oral. Particulars: plasma. In outline:
as §1

In the next series the target is hERG (KCNH2) (Homo sapiens, UniProt Q12809). Kind of series: Inhibition of human ERG at 3 uM by patchxpress assay.
Chain of hERG (KCNH2) (Q12809 whole entry): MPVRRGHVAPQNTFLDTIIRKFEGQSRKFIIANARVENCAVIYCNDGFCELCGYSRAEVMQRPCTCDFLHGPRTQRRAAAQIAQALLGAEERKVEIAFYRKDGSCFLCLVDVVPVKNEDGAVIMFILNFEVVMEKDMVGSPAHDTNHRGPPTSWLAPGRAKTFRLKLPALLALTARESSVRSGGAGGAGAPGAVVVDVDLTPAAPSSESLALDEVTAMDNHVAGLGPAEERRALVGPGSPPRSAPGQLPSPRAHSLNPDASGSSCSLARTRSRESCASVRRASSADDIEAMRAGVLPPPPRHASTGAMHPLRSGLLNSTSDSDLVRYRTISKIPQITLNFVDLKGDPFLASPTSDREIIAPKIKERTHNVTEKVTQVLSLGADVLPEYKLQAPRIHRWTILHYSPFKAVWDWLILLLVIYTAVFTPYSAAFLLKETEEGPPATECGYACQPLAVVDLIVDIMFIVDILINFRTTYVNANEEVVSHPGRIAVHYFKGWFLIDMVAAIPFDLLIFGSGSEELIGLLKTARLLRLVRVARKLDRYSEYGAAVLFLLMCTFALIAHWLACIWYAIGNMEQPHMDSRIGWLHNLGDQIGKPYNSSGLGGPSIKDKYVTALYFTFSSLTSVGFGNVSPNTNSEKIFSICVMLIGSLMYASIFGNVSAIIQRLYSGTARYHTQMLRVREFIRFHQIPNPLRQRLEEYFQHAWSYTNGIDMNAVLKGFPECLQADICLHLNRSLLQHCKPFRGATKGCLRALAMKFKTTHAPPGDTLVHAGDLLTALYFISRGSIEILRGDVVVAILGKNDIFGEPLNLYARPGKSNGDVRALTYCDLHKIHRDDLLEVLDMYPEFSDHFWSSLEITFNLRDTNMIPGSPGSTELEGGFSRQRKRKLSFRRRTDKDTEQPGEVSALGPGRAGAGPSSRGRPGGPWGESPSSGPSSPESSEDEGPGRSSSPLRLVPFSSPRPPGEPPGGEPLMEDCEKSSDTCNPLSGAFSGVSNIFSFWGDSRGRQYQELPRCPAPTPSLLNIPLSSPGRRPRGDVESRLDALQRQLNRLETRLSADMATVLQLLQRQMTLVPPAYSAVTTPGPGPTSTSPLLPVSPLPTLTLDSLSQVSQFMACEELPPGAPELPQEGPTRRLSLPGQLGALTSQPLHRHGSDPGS

Chain of C-C chemokine receptor type 2 (P41597 whole entry): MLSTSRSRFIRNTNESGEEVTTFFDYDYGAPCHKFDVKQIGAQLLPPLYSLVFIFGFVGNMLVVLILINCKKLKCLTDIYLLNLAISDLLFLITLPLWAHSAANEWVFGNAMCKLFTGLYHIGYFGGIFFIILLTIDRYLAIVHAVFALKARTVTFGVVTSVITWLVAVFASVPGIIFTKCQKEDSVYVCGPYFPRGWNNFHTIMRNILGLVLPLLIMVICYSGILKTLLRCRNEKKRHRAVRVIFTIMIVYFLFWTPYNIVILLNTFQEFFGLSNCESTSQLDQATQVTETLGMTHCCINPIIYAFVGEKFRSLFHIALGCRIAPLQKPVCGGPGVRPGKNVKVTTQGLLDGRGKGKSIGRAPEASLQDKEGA
Chain of Voltage-gated inwardly rectifying potassium channel KCNH2 (Q12809 whole entry): as the sequence (Q12809 whole entry) above

Consider `COC1COCCC1N[C@@H]1C[C@H]2CN(C(=O)OCCN3CCCC3)C[C@@]2(C(=O)N2CCc3ncc(C(F)(F)F)cc3C2)C1` (mixture of isomers), for which the figures for the IC50 in series [1] and in series [2] were 33 nM and above 50 µM, respectively.

As to `COC1COCCC1N[C@@H]1C[C@H]2CN(C(N)=O)C[C@@]2(C(=O)N2CCc3ncc(C(F)(F)F)cc3C2)C1` (mixture of isomers), the IC50 in series [1] is 64 nM; in series [2], above 50 µM. In addition, the Cmax in series [3] stood at 70.6 ng/mL. Further, the AUC in series [4] was found to be 74 ng·h/mL.

As for `COC1COCCC1N[C@@H]1C[C@H]2CN(C(=O)OCCN3CCOCC3)C[C@@]2(C(=O)N2CCc3ncc(C(F)(F)F)cc3C2)C1` (mixture of isomers), the figures for the IC50 in series [1] and in series [2] were 41 nM and above 50 µM, respectively.

Take `COC1COCCC1N[C@@H]1C[C@H]2CN(C(=O)OCC(C)C)C[C@@]2(C(=O)N2CCc3ncc(C(F)(F)F)cc3C2)C1` (mixture of isomers): the IC50 in series [1] is 35 nM; in series [2] it was above 50 µM.

Turning to `CCN1C[C@@H]2C[C@@H](NC3CCOCC3OC)C[C@]2(C(=O)N2CCc3ncc(C(F)(F)F)cc3C2)C1` (mixture of isomers), the results for the IC50 in series [1] and in series [2] were 629 nM and 42.6 µM, respectively.

As to `COC1COCCC1N[C@@H]1C[C@H]2CN(C(=O)NCc3ccccc3)C[C@@]2(C(=O)N2CCc3ncc(C(F)(F)F)cc3C2)C1` (mixture of isomers), the IC50 was 57 nM in series [1] and above 50 µM in series [2].

With `COC1COCCC1N[C@@H]1C[C@H]2CN(/C(N)=N\C#N)C[C@@]2(C(=O)N2CCc3ncc(C(F)(F)F)cc3C2)C1` (mixture of isomers), the IC50 was 37 nM in series [1] and above 50 µM in series [2].

Take `COC1COCCC1N[C@@H]1C[C@H]2CN(c3nccs3)C[C@@]2(C(=O)N2CCc3ncc(C(F)(F)F)cc3C2)C1` (mixture of isomers): the IC50 in series [1] is 152 nM; in series [2], above 50 µM.

As for `COC1COCCC1N[C@@H]1C[C@H]2CN(C(C)C)C[C@@]2(C(=O)N2CCc3ncc(C(F)(F)F)cc3C2)C1` (mixture of isomers), the IC50 is 1210 nM in series [1] and above 50 µM in series [2].

In the case of `COC1COCCC1N[C@@H]1C[C@H]2CN(C(=O)OCc3ccccc3)C[C@@]2(C(=O)N2CCc3ncc(C(F)(F)F)cc3C2)C1` (mixture of isomers), the IC50 in series [1] was 118 nM; in series [2] it was above 50 µM.

In the case of `COC1COCCC1N[C@@H]1C[C@H]2CN(C(=O)C#CC3CC3)C[C@@]2(C(=O)N2CCc3ncc(C(F)(F)F)cc3C2)C1` (mixture of isomers), the values for the IC50 in series [1] and in series [2] were 87 nM and 49.6 µM, respectively.

Consider `COC1COCCC1N[C@@H]1C[C@H]2CN(C(=O)OCCNC(C)=O)C[C@@]2(C(=O)N2CCc3ncc(C(F)(F)F)cc3C2)C1` (mixture of isomers), for which the IC50 in series [1] is 45 nM; in series [2], above 50 µM.

In series [1], `COC1COCCC1N[C@@H]1C[C@H]2CN(C3CC3)C[C@@]2(C(=O)N2CCc3ncc(C(F)(F)F)cc3C2)C1` (mixture of isomers) registered an IC50 of 180 nM. That is a sub-micromolar value.

Consider `COC1COCCC1N[C@@H]1C[C@H]2CN(C(=O)OCC(C)(C)C)C[C@@]2(C(=O)N2CCc3ncc(C(F)(F)F)cc3C2)C1` (mixture of isomers), for which the values for the IC50 in series [1] and in series [2] were 59 nM and above 50 µM, respectively.

In series [2], `COC1COCCC1N[C@@H]1C[C@H]2CNC[C@@]2(C(=O)N2CCc3ncc(C(F)(F)F)cc3C2)C1` (mixture of isomers) had an IC50 above 50 µM.

For `COC1COCCC1N[C@@H]1C[C@H]2CN(C3COC3)C[C@@]2(C(=O)N2CCc3ncc(C(F)(F)F)cc3C2)C1` (mixture of isomers), the IC50 in series [1] is 126 nM; in series [2], above 50 µM.

For `COC1COCCC1N[C@@H]1C[C@H]2CN(C(=O)OCC3CCOCC3)C[C@@]2(C(=O)N2CCc3ncc(C(F)(F)F)cc3C2)C1` (mixture of isomers), in series [1], the IC50 is 32 nM.

Consider `COC1COCCC1N[C@@H]1C[C@H]2CN(C(=O)/C=C/C(C)(C)C)C[C@@]2(C(=O)N2CCc3ncc(C(F)(F)F)cc3C2)C1` (mixture of isomers), for which the IC50 is 68 nM in series [1] and above 50 µM in series [2].

For the molecule `COC1COCCC1N[C@@H]1C[C@H]2CN(C(=O)/C=C/c3ccccc3)C[C@@]2(C(=O)N2CCc3ncc(C(F)(F)F)cc3C2)C1` (mixture of isomers), in series [2], the IC50 amounted to 24.1 µM.

Take `COC1COCCC1N[C@@H]1C[C@H]2CN(C(=O)NC(C)C)C[C@@]2(C(=O)N2CCc3ncc(C(F)(F)F)cc3C2)C1` (mixture of isomers): the IC50 is 410 nM in series [1] and above 50 µM in series [2].

Take `COC1COCCC1N[C@@H]1C[C@H]2CN(C(=O)OCCC3CCOCC3)C[C@@]2(C(=O)N2CCc3ncc(C(F)(F)F)cc3C2)C1` (mixture of isomers): the figures for the IC50 in series [1] and in series [2] were 31 nM and above 50 µM, respectively. Also, at hERG (KCNH2), the inhibition at 3 µM amounted to 7.3%. Moreover, in series [3], the Cmax amounted to 145 ng/mL. This molecule yielded an AUC in series [4] of 427 ng·h/mL.

As for `COC1COCCC1N[C@@H]1C[C@H]2CN(c3ccccc3)C[C@@]2(C(=O)N2CCc3ncc(C(F)(F)F)cc3C2)C1` (mixture of isomers), the IC50 is 62 nM in series [1] and 22.9 µM in series [2].

Molecule `COC1COCCC1N[C@@H]1C[C@H]2CN(C)C[C@@]2(C(=O)N2CCc3ncc(C(F)(F)F)cc3C2)C1` (mixture of isomers) yielded an IC50 in series [2] above 50 µM.

For `COC(=O)N1C[C@@H]2C[C@@H](NC3CCOCC3OC)C[C@]2(C(=O)N2CCc3ncc(C(F)(F)F)cc3C2)C1` (mixture of isomers), the values for the IC50 in series [1] and in series [2] were 410 nM and above 50 µM, respectively.

For the molecule `COC1COCCC1N[C@@H]1C[C@H]2CN(C(C)=O)C[C@@]2(C(=O)N2CCc3ncc(C(F)(F)F)cc3C2)C1` (mixture of isomers), the IC50 in series [1] was 395 nM; in series [2], above 50 µM.

Turning to `COCCOC(=O)N1C[C@@H]2C[C@@H](NC3CCOCC3OC)C[C@]2(C(=O)N2CCc3ncc(C(F)(F)F)cc3C2)C1` (mixture of isomers), the IC50 in series [1] was 82 nM; in series [2], above 50 µM.

As to `COC1COCCC1N[C@@H]1C[C@H]2CN(C(=O)Oc3ccccc3)C[C@@]2(C(=O)N2CCc3ncc(C(F)(F)F)cc3C2)C1` (mixture of isomers), the IC50 was 560 nM in series [1] and above 50 µM in series [2].

For `CNC(=O)N1C[C@@H]2C[C@@H](NC3CCOCC3OC)C[C@]2(C(=O)N2CCc3ncc(C(F)(F)F)cc3C2)C1` (mixture of isomers), the figures for the concentration for half-maximal inhibition (IC50) in series [1] and in series [2] were 77 nM and above 50 µM, respectively.
